{"source": "ChEMBL document CHEMBL1649585", "about": "“Role of the Mycobacterium tuberculosis P55 efflux pump in intrinsic drug resistance, oxidative stress responses, and growth” (2009)", "key": {"[1]": {"test_system": "Mycobacterium tuberculosis", "experiment": "Antimicrobial activity against Mycobacterium bovis BCG by resazurine microtiter assay", "type": "functional", "conditions": "variant bovis BCG, Urine", "outline": "(§1)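 Resazurin microdilution in liquid medium: serial twofold compound dilutions, plates incubated 8 days at 37°C, then 2 more days after adding resazurin. MIC read from the indicator. Run in triplicate and repeated at least three times.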"}, "[2]": {"test_system": "Mycobacterium tuberculosis", "experiment": "Ratio of MIC for wild type Mycobacterium bovis BCG to MIC for wild type Mycobacterium bovis BCG in presence of 1 mg/liter CCCP", "type": "functional, variant bovis BCG"}, "[3]": {"test_system": "Mycobacterium tuberculosis", "experiment": "Antimicrobial activity against Mycobacterium bovis BCG by resazurine microtiter assay in presence of 0.5 mg/liter reserpine", "type": "functional", "conditions": "variant bovis BCG, Urine", "outline": "(§2)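 Resazurin microdilution MIC (serial twofold dilutions, 8 days at 37°C plus 2 days after resazurin) run with a fixed subinhibitory level of efflux pump inhibitor (valinomycin, reserpine or CCCP) present throughout. Triplicate, repeated at least three times.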"}, "[4]": {"test_system": "Mycobacterium tuberculosis", "experiment": "Antimicrobial activity against Mycobacterium bovis BCG by resazurine microtiter assay in presence of 1 mg/liter CCCP", "type": "functional", "conditions": "variant bovis BCG, Urine", "outline": "as §2"}, "[5]": {"test_system": "Mycobacterium tuberculosis", "experiment": "Antimicrobial activity against Mycobacterium bovis BCG by resazurine microtiter assay in presence of 0.1 mg/liter valinomycin", "type": "functional", "conditions": "variant bovis BCG, Urine", "outline": "as §2"}, "[6]": {"test_system": "Mycobacterium tuberculosis", "experiment": "Antimicrobial activity against Mycobacterium bovis BCG by twofold dilution method", "type": "functional", "conditions": "variant bovis BCG", "outline": "(§3)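 Agar MIC: log-phase cultures diluted to 10^5 cells/ml, 10 µl spotted onto Middlebrook 7H10 plates with serial twofold antibiotic dilutions. Visible growth scored after 21 days at 37°C. Triplicate, repeated at least three times.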"}, "[7]": {"test_system": "Mycobacterium tuberculosis", "experiment": "Effect on intracellular redox potential in wild-type Mycobacterium bovis BCG assessed as accumulation of formazan at 5 mg/liter after 1 hr by MTT assay", "type": "functional, organism-based", "conditions": "variant bovis BCG", "outline": "(§4)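 MTT reduction as an index of intracellular redox potential: cultures at OD600 0.2 treated with drug or solvent for 1 h at 37°C in quadruplicate wells, MTT (2 mg/ml stock) added, 3 h further incubation. Formazan solubilised with 10% SDS, 30 min shaking, absorbance at 600 nm. Repeated at least three independent times.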"}, "[8]": {"test_system": "Mycobacterium tuberculosis", "experiment": "Antimicrobial activity against Mycobacterium bovis BCG harboring pPAZ23 carrying p27-p55 operon by twofold dilution method", "type": "functional", "conditions": "variant bovis BCG", "outline": "as §3"}, "[9]": {"test_system": "Mycobacterium tuberculosis", "experiment": "Increase in intracellular redox potential in wild-type Mycobacterium bovis BCG assessed as increased accumulation of formazan at 5 mg/liter after 1 hr by MTT assay", "type": "functional, variant bovis BCG", "outline": "as §4"}, "[10]": {"test_system": "Mycobacterium tuberculosis", "experiment": "Antimicrobial activity against Mycobacterium bovis BCG harboring pPAZ23 carrying p27-p55 operon by resazurine microtiter assay", "type": "functional", "conditions": "variant bovis BCG, Urine", "outline": "as §1"}, "[11]": {"test_system": "Mycobacterium tuberculosis", "experiment": "Ratio of MIC for wild type Mycobacterium bovis BCG to MIC for Mycobacterium bovis BCG KOP55 harboring inactivated p55 gene", "type": "functional, variant bovis BCG"}, "[12]": {"test_system": "Mycobacterium tuberculosis", "experiment": "Ratio of MIC for Mycobacterium bovis BCG harboring pPAZ23 carrying p27-p55 operon to MIC for wild-type Mycobacterium bovis BCG", "type": "functional, variant bovis BCG"}, "[13]": {"test_system": "Mycobacterium tuberculosis", "experiment": "Decrease in intracellular redox potential in wild-type Mycobacterium bovis BCG assessed as decreased accumulation of formazan at 256 mg/liter after 1 hr by MTT assay", "type": "functional, variant bovis BCG", "parameters": "scale not given: the % may be the effect or the level left", "outline": "as §4"}}, "note": "The source made the active and inactive calls. The rule behind the calls is not given here. Where a SMILES comes first, the peptide text is derived from it. Bridges are numbered along the chain shown (N, C = ends). [ ]: non-standard residue; d: D form. The star is where a group is joined. Ileψ(thiazoline)Cys = CC[C@H](C)[C@H](N)C1=N[C@H](C(=O)*)CS1; dOrn = NCCC[C@@H](N)C(=O)O"}
{"smiles": "CC[C@@H](CO)NCCN[C@@H](CC)CO", "note": "[ETHAMBUTOL]", "values": [{"measurement": "MIC", "setting": "[1]", "value": 4, "unit": "µg/mL"}]}
{"smiles": "COC(=O)[C@H]1[C@H]2C[C@@H]3c4[nH]c5cc(OC)ccc5c4CCN3C[C@H]2C[C@@H](OC(=O)c2cc(OC)c(OC)c(OC)c2)[C@@H]1OC", "note": "[RESERPINE]", "values": [{"measurement": "MIC", "setting": "[1]", "value": 2, "unit": "µg/mL"}]}
{"smiles": "CO[C@@H]1[C@@H](OC(N)=O)[C@@H](O)[C@H](Oc2ccc3c(O)c(NC(=O)c4ccc(O)c(CC=C(C)C)c4)c(=O)oc3c2C)OC1(C)C", "note": "[NOVOBIOCIN]", "values": [{"measurement": "Ratio", "setting": "[2]", "value": 4}, {"measurement": "MIC", "setting": "[1]", "value": 16, "unit": "µg/mL"}, {"measurement": "MIC", "setting": "[3]", "value": 8, "unit": "µg/mL"}, {"measurement": "MIC", "setting": "[4]", "value": 4, "unit": "µg/mL"}, {"measurement": "MIC", "setting": "[5]", "value": 8, "unit": "µg/mL"}]}
{"smiles": "CC(C)[C@@H]1NC(=O)[C@H](C)OC(=O)[C@@H](C(C)C)NC(=O)[C@@H](C(C)C)OC(=O)[C@H](C(C)C)NC(=O)[C@H](C)OC(=O)[C@@H](C(C)C)NC(=O)[C@@H](C(C)C)OC(=O)[C@H](C(C)C)NC(=O)[C@H](C)OC(=O)[C@@H](C(C)C)NC(=O)[C@@H](C(C)C)OC1=O", "note": "[VALINOMYCIN]", "values": [{"measurement": "MIC", "setting": "[1]", "value": 0.4, "unit": "µg/mL"}]}
{"smiles": "N#CC(C#N)=NNc1cccc(Cl)c1", "note": "[CARBONYL CYANIDE M-CHLOROPHENYLHYDRAZONE]", "values": [{"measurement": "MIC", "setting": "[1]", "value": 4, "unit": "µg/mL"}]}
{"smiles": "Oc1cc(Cl)ccc1Oc1ccc(Cl)cc1Cl", "note": "[TRICLOSAN]", "values": [{"measurement": "MIC", "setting": "[6]", "value": 8, "unit": "µg/mL"}]}
{"smiles": "CC(C)/N=c1\\cc2n(-c3ccc(Cl)cc3)c3ccccc3nc-2cc1Nc1ccc(Cl)cc1", "note": "[CLOFAZIMINE]", "values": [{"measurement": "Activity", "setting": "[7]", "value": "inactive"}, {"measurement": "MIC", "setting": "[6]", "value": 0.1, "unit": "µg/mL"}, {"measurement": "MIC", "setting": "[8]", "value": 0.1, "unit": "µg/mL"}]}
{"smiles": "CN(C)CCCN1c2ccccc2Sc2ccc(Cl)cc21", "note": "[CHLORPROMAZINE]", "values": [{"measurement": "MIC", "setting": "[6]", "value": 4, "unit": "µg/mL"}]}
{"smiles": "CC1=CC(=O)c2ccccc2C1=O", "note": "[MENADIONE]", "values": [{"measurement": "fold change (FC)", "setting": "[9]", "value": 3.5}]}
{"smiles": "CC[C@H](C)[C@H](N)C1=N[C@H](C(=O)N[C@@H](CC(C)C)C(=O)N[C@H](CCC(=O)O)C(=O)N[C@H](C(=O)N[C@H]2CCCCNC(=O)[C@H](CC(N)=O)NC(=O)[C@@H](CC(=O)O)NC(=O)[C@H](Cc3cnc[nH]3)NC(=O)[C@@H](Cc3ccccc3)NC(=O)[C@H]([C@@H](C)CC)NC(=O)[C@@H](CCCN)NC2=O)[C@@H](C)CC)CS1", "note": "[BACITRACIN] ({Ileψ(thiazoline)Cys}-L[dE]IK[dOrn]I[dF]H[dD]N; lactam 4-C)", "values": [{"measurement": "MIC", "setting": "[1]", "value": "> 256", "unit": "µg/mL"}, {"measurement": "MIC", "setting": "[4]", "value": "> 256", "unit": "µg/mL"}]}
{"smiles": "O=[N+]([O-])c1cn2c(n1)OC[C@@H](OCc1ccc(OC(F)(F)F)cc1)C2", "note": "[PRETOMANID]", "values": [{"measurement": "MIC", "setting": "[1]", "value": 0.25, "unit": "µg/mL"}]}
{"smiles": "CO[C@H]1/C=C/O[C@@]2(C)Oc3c(C)c(O)c4c(O)c(c(/C=N/N5CCN(C)CC5)c(O)c4c3C2=O)NC(=O)/C(C)=C\\C=C\\[C@H](C)[C@H](O)[C@@H](C)[C@@H](O)[C@@H](C)[C@H](OC(C)=O)[C@@H]1C", "note": "[RIFAMPIN]", "values": [{"measurement": "Ratio", "setting": "[2]", "value": 4}, {"measurement": "MIC", "setting": "[1]", "value": 0.0032, "unit": "µg/mL"}, {"measurement": "MIC", "setting": "[3]", "value": 0.0016, "unit": "µg/mL"}, {"measurement": "MIC", "setting": "[4]", "value": 0.0008, "unit": "µg/mL"}, {"measurement": "MIC", "setting": "[5]", "value": 0.0016, "unit": "µg/mL"}, {"measurement": "MIC", "setting": "[10]", "value": 0.0032, "unit": "µg/mL"}]}
{"smiles": "CN[C@H](CC(C)C)C(=O)N[C@H]1C(=O)N[C@@H](CC(N)=O)C(=O)N[C@H]2C(=O)N[C@H]3C(=O)N[C@H](C(=O)N[C@H](C(=O)O)c4cc(O)cc(O)c4-c4cc3ccc4O)[C@H](O)c3ccc(c(Cl)c3)Oc3cc2cc(c3O[C@@H]2O[C@H](CO)[C@@H](O)[C@H](O)[C@H]2O[C@H]2C[C@](C)(N)[C@H](O)[C@H](C)O2)Oc2ccc(cc2Cl)[C@H]1O", "note": "[VANCOMYCIN]", "values": [{"measurement": "MIC", "setting": "[1]", "value": 4, "unit": "µg/mL"}, {"measurement": "Ratio", "setting": "[11]", "value": 16}, {"measurement": "MIC", "setting": "[4]", "value": 4, "unit": "µg/mL"}, {"measurement": "Ratio", "setting": "[12]", "value": 2}, {"measurement": "MIC", "setting": "[10]", "value": 8, "unit": "µg/mL"}]}
{"smiles": "CN(C)C(=O)/N=N/C(=O)N(C)C", "note": "[DIAMIDE]", "values": [{"measurement": "Activity", "setting": "[13]", "value": 25, "unit": "%"}]}
{"smiles": "Clc1ccc(COC(Cn2ccnc2)c2ccc(Cl)cc2Cl)cc1", "note": "(centres undefined) [ECONAZOLE]", "values": [{"measurement": "Ratio", "setting": "[11]", "value": 4}, {"measurement": "MIC", "setting": "[6]", "value": 6.4, "unit": "µg/mL"}, {"measurement": "Ratio", "setting": "[12]", "value": 2}, {"measurement": "MIC", "setting": "[8]", "value": 12.8, "unit": "µg/mL"}]}
